Results from the EternaBench riboswitch data.

Tested on: MS2 coat protein
Assay: apparent Kd, MS2 coat protein; higher = weaker binding; RNA-MaP array
Summary of the method: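 Designs measured on fewer than 10 clusters were excluded from the data. The rest were RNAs transcribed from sequenced DNA templates on an Illumina sequencing chip and incubated at room temperature, with or without input ligand, with fluorescently labeled MS2 coat protein at 1.5 nM to 3 μM for 0.8–1.5 h at the lowest to 10–20 min at the highest concentrations. Apparent Kd is the median of the per-cluster binding-curve fits.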

[1] = designed as: OFF switch for flavin mononucleotide, no ligand
[2] = ligand present: flavin mononucleotide, designed as: OFF switch for flavin mononucleotide
[3] = designed as: ON switch for flavin mononucleotide, no ligand
[4] = ligand present: flavin mononucleotide, designed as: ON switch for flavin mononucleotide

Row | Sequence | apparent Kd [1] [nM] | apparent Kd [2] [nM] | other results
1 | AUACAAUCAGGAUAUACUAGGCGAUAACAGAUUAUGACGUCACAUGAGGAUCACCCAUGUAGAAGGGAUCAGGA | 39.2 | 53.1 | –
2 | CAAUACGAUGUCAGGAUAUUAUUUCAAGUAGACGGUAAGAAGGGACAUGAGGAUCACCCAUGUACGGAAUACGC | 6.35 | 6.32 | –
3 | GCCAAGGUAACAGGAUAUUCUAAAGACGUGAGAUACUAAAUAAACAUGAGGAUCACCCAUGUGAAGAAGAAGGGUUAAGAGUAC | 15.2 | 12.5 | –
4 | CGAUACCAUGGUCAGGAUAUGAAACAGCUGACAUGAGGAUCACCCAUGUGAUAGGCAGGUGGACUUCAGAAGGGACACAUACACCA | – | – | apparent Kd [3]: 184 nM; apparent Kd [4]: 50.2 nM
5 | ACACAUCCACAUGAGGAUCACCCAUGUAAACCGAAAUAGCACUAGGAUAUGGGACAAACAAUUCACCAGAAGGAGUAAAAGAAA | – | – | apparent Kd [3]: 52.7 nM; apparent Kd [4]: 23.8 nM
6 | UUCACAGUGCAAGGAUAUGACAGUUUACAUGAGGAUCACCCAUGUUGGUCCUAUUCAGAAUGAGAUCAGAAGGUGCUAAUAUGU | 18.6 | 36.1 | –
7 | GCAGGAAAGCAGAAGGACACCACAUGAGGAUCACCCAUGUCGGCGCUGACUUUGAUCUUGAGGAUGUAGGAUAUGCGUUUCGGA | 8.76 | 17.4 | –
8 | CGACUCCCAGAGAAGGCCGCAAACAUGAGGAUCACCCAUGUACUACCUGAGUCUCGGGCGGUACCGGAGGAUAUCUAGGCUCGC | – | – | apparent Kd [3]: 26.6 nM; apparent Kd [4]: 10.9 nM
9 | CAACUGCUUGAGCUUACUUAUUGGACUUCCCGAGGACCGGUACGGCCGCCACUCGCAGGGACACAUGAGGAUCACCCAUGUAAAG | – | – | apparent Kd (designed as: OFF switch for tryptophan, no ligand): 15.7 nM; apparent Kd (ligand present: tryptophan, designed as: OFF switch for tryptophan): 16.2 nM
10 | CUAUACGUAACAUGAGGAUCACCCAUGUUCAGGUGACCAGGAAGAAGGGCUAGCAGAGUAGUUCAGCAGGAUAUUCGAUUAGAC | 38.6 | 28.9 | –
11 | CCUGUGAUCCACAUGAGGAUCACCCAUGUAUAAGUGAUUGACAGAAGGAGAGCAUGCUUGUGAUUCUAGGAUAUGUUUCUCAUA | 25.2 | 25.9 | –
12 | AGUCGUACCAAGAAGGUACCCGGCUAAUGGUGGUAAGGAUAUUGUACGAACCCUAACAUGAGGAUCACCCAUGUCCACAGUGGG | 53.5 | 33 | –
13 | CUCUUAGGACAGGAUAUGGAACGCAUGUGUGCUCCAGAAGGGUCUACAUGAGGAUCACCCAUGUUCGGGACGGU | 530 | 469 | –
14 | GCUCUACAGGAGAAGGUCAUAUCAUCGGUUAUUGAAGGAUAUCCUCAAGGGACGCUGAGGCGUACAUGAGGAUCACCCAUGUCC | – | – | apparent Kd [3]: 84.1 nM; apparent Kd [4]: 52.2 nM
15 | AGCAGAGCCUAGAAGGCAGUGCAGACCGCGCACUGAGGAUAUAGACUUUAAGAUUGUACAUGAGGAUCACCCAUGUUGAGUGGG | 563 | 450 | –
16 | UAGGACAUGAGGAUCACCCAUGUUGUACGGCGAGGACCGGUACGGCCGCCACUCGAGGCGUAAGUAGUAAAGAAUCUGAUUCAAU | – | – | apparent Kd (designed as: ON switch for tryptophan, no ligand): 21.4 nM; apparent Kd (ligand present: tryptophan, designed as: ON switch for tryptophan): 24.1 nM
17 | ACAGCAAACGUAGGAUAUGGGAGAACAUGAGGAUCACCCAUGUGGAAGUACGAGUUCGCUACAUACCAGAAGGACGAAAUCUAC | – | – | apparent Kd [3]: 156 nM; apparent Kd [4]: 35.8 nM
18 | CCAUUGUCAGGAUAUUGUGGUUUAGCGUCGAAAGGGCUUAGCAAGAAGGGACAUGAGGAUCACCCAUGUGUAGU | 33.8 | 146 | –
19 | UACAAGCAAGGAUAUACAUGAGGAUCACCCAUGUGGAGAGCCAGCAAAUUCCGGAAAUGUAGAAGGUGCCACAA | 34.4 | 32.8 | –
20 | GUCUCUAGGACAGGAUAUCUCCUCAGGGAUGCGAGAGAAGGGUCUAUUGACAUGAGGAUCACCCAUGUGGAUCAUGUCUAUGAU | 378 | 352 | –
21 | UAACCAUGCAAAGGAUAUCCAAUACUAUGAGACGGAGAAGGUAGAAACAUGGAGAAUUCCUACAUGAGGAUCACCCAUGUUAGA | 387 | 245 | –
22 | UCAUGCUGAGGAUAUACAUGAGGAUCACCCAUGUACAGAAUAAGGGAGUGCCAUCAAAGUAGAAGGCAGGACGU | 14.4 | 14.6 | –
23 | CUCGCGUGAGGAUAUGCCACGCCCGAAAGGCCGGGUCAUCGGCAGAAGGCACAUGAGGAUCACCCAUGUAUCGC | 13.3 | 63.9 | –
